Test results: ChEMBL document CHEMBL1135061, “Synthesis, hydrolytic activation and cytotoxicity of etoposide prodrugs” (Bioorg Med Chem Lett, 2002)

Legend:
[1] = molecular target: T1, S-formylglutathione hydrolase (Sus scrofa) (UniProt Q9GJT2); assay: Tested for rate constant at 37 degree Celsius in PBS buffer at 11.8 pH containing porcine liver esterase expressed in 10 e-3 min e-1
T1 sequence (whole entry): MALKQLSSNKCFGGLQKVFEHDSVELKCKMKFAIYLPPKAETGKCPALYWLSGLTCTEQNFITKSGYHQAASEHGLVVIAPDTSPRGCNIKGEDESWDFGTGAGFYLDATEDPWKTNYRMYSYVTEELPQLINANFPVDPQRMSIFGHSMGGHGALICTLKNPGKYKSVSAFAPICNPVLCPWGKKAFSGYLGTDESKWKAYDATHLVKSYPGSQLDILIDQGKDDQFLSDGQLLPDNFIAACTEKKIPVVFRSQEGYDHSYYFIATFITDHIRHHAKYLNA
How it was run: (§1)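 Drug at 37 °C in acetonitrile–aqueous buffer (20/80 vol%) at set pH, in human serum, or with pig liver carboxylic ester hydrolase. Serum samples pre-separated on C18 cartridges. Aliquots mixed 1:1 with acetonitrile, centrifuged, supernatant analysed by HPLC peak areas. First-order log conversion–time plots; k_obs and t1/2 from slopes; mean ± SD.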

[2] = Tested for half life period at 37 degree Celsius in PBS buffer at 7.3 pH in containing porcine liver esterase; format: ADME, Sus scrofa; conditions: pig, pH 7.3; how it was run: as §1
[3] = system: ADR5000 cell line; assay: Tested for cytotoxicity against Doxo resistant A2780 type ADR5000 cell line expressing MDR-1 (++) gene; format: functional, cell-based; conditions: Homo sapiens
How it was run: (§2)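 XTT assay; 10,000 tumor cells/well preincubated 24 h at 37 °C, 5% CO2, then drug added directly from DMSO stocks over 100 fM to […] range. After 72 h XTT added, 4 h further incubation, OD read at 450 nm. IC50 (50% growth inhibition) derived from viability–dilution plots of duplicate runs.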

[4] = Tested for half life period at 37 degree Celsius in PBS buffer at 7.3 pH containing porcine liver esterase; format: ADME, Sus scrofa; conditions: pig, pH 7.3; how it was run: as §1
[5] = system: MOLT-3; assay: Tested for cytotoxicity against parental T-cell leukemia type Molt 3 cell line expressing MDR-1 (-) gene; format: functional, cell-based; conditions: Homo sapiens; how it was run: as §2
[6] = system: SW480; assay: Tested for cytotoxicity against Colon adenocarcinoma resistant type SW480 cell line expressing MDR-1 (+) gene; ~50% cells affected by drug; format: functional, cell-based; conditions: Homo sapiens; how it was run: as §2
[7] = system: HT-29; assay: Tested for cytotoxicity against Colon carcinoma type HT-29 cell line expressing MDR-1 (-) gene; format: functional, cell-based; conditions: Homo sapiens; how it was run: as §2
[8] = system: MOVP-3; assay: Tested for cytotoxicity against VP 16 resistant Molt3 type MOVP-3 cell line expressing MDR-1 (++) gene; format: functional, cell-based; conditions: Homo sapiens; how it was run: as §2
[9] = system: VCR100; assay: Tested for cytotoxicity against T-lymphoblastoide VC resistant type VCR 100 cell line expressing MDR-1 (+) gene; format: functional, cell-based, Homo sapiens; how it was run: as §2
[10] = system: A2780; assay: Tested for cytotoxicity against Ovarian carcinoma parental type A2780 cell line expressing MDR-1 (-) gene; format: functional, cell-based; conditions: Homo sapiens; how it was run: as §2
[11] = Tested for half life period at 37 degree Celsius in PBS buffer at 11.8 pH containing porcine liver esterase; format: ADME, Sus scrofa; conditions: pig, pH 11.8; how it was run: as §1
[12] = system: HT-29; assay: Tested for cytotoxicity against Colon carcinoma type HT-29 cell line expressing MDR-1 (-) gene; 35% of cells were affected; format: functional, cell-based; conditions: Homo sapiens; how it was run: as §2
[13] = molecular target: Cholinesterase (Homo sapiens) (UniProt P06276); assay: Tested for rate constant at 37 degree Celsius in PBS buffer at 10.5 pH containing human serum esterase expressed in 10 e-3 min e-1
How it was run: (§3)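 Prodrug dissolved at 37 °C in 20/80 vol% acetonitrile–aqueous PBS at the stated pH, in human serum, or with pig liver carboxylic ester hydrolase. Serum samples were pre-cleaned on C18 cartridges. Aliquots were quenched with an equal volume of acetonitrile and centrifuged, and the supernatant was analysed by HPLC peak area. k_obs was taken from the slope of first-order log conversion–time plots and reported as mean ± SD.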

[14] = Tested for half life period at 37 degree Centigrade in PBS buffer at 7.3 pH containing human serum esterase; format: ADME; conditions: pH 7.3; how it was run: as §1
[15] = molecular target: Cholinesterase (Homo sapiens) (UniProt P06276); assay: Tested for rate constant at 37 degree Celsius in PBS buffer at 8.0 pH containing human serum esterase expressed in 10 e-3 min e-1; how it was run: as §3
[16] = molecular target: Cholinesterase (Homo sapiens) (UniProt P06276); assay: Tested for rate constant at 37 degree Celsius in PBS buffer at 8.8 pH containing human serum esterase expressed in 10 e-3 min e-1; how it was run: as §3
[17] = Tested for half life period at 37 degree Celsius in PBS buffer at 10.5 pH containing human serum esterase; format: ADME; conditions: pH 10.5; how it was run: as §1
[18] = Tested for half life period at 37 degree Celsius in PBS buffer at 8.8 pH containing human serum esterase; format: ADME; conditions: pH 8.8; how it was run: as §1
[19] = molecular target: Cholinesterase (Homo sapiens) (UniProt P06276); assay: Tested for rate constant at 37 degree Celsius in PBS buffer at 7.3 pH in human serum containing porcine liver esterase expressed in 10 e-3 min e-1; format: cell-free; how it was run: as §3
[20] = Tested for half life period at 37 degree Celsius in PBS buffer at 8.0 pH containing human serum esterase; format: ADME; conditions: pH 8; how it was run: as §1

Sequence of Cholinesterase (Homo sapiens) (P06276 whole entry): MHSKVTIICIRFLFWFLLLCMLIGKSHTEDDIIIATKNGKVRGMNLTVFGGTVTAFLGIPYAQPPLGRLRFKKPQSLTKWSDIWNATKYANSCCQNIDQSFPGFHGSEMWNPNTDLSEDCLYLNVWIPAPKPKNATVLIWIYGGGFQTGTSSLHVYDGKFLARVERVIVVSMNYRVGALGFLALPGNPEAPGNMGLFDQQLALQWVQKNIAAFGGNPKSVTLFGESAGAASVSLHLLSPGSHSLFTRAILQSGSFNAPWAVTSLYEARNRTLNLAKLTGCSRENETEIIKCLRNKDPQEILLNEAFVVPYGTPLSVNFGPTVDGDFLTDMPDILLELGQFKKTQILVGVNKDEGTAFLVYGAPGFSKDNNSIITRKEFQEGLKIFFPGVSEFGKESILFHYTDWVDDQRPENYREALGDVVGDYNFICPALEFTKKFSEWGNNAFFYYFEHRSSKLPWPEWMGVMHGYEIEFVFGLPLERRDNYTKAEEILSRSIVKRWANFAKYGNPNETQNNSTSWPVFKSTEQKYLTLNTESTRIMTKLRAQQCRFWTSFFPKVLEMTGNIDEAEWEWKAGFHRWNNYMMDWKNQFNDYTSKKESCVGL

COc1cc([C@@H]2c3cc4c(cc3C(O[C@@H]3O[C@H]5CO[C@@H](C)O[C@H]5[C@H](O)[C@@H]3O)C3COC(=O)[C@@H]32)OCO4)cc(OC)c1OC(=O)OCC1COC(C)(C)O1 (stereo partly drawn)
K obs [1]: 8.33
half-life [2]: 12.5 h
IC50 [3]: 6500 nM
half-life [4]: 0.236 h
IC50 [5]: 10 nM
IC50 [6]: 110 nM
IC50 [7]: 3.5 nM
IC50 [8]: 12 nM
IC50 [9]: 3200 nM
IC50 [10]: 90 nM
half-life [11]: 1.39 h

COc1cc([C@@H]2c3cc4c(cc3[C@@H](O[C@@H]3O[C@@H]5CO[C@@H](C)O[C@H]5[C@H](O)[C@H]3O)[C@H]3COC(=O)[C@H]23)OCO4)cc(OC)c1O [ETOPOSIDE]
IC50 [3]: 100000 nM
IC50 [5]: 65 nM
IC50 [6]: 50000 nM
IC50 [8]: 7550 nM
IC50 [9]: 15500 nM
IC50 [10]: 65000 nM
IC50 [12]: 10000 nM

COc1cc([C@@H]2c3cc4c(cc3C(O[C@@H]3O[C@H]5CO[C@@H](C)O[C@H]5[C@H](O)[C@@H]3O)C3COC(=O)[C@@H]32)OCO4)cc(OC)c1OC(=O)OCC(O)CO (stereo partly drawn)
K obs [13]: 100
IC50 [3]: 38000 nM
IC50 [5]: 35 nM
IC50 [6]: 110 nM
half-life [14]: 0.934 h
K obs [15]: 3.2
IC50 [7]: 5.7 nM
IC50 [8]: 50 nM
K obs [16]: 7.14
IC50 [9]: 7600 nM
half-life [17]: 6.93 min
half-life [18]: 1.62 h
K obs [19]: 12.4
IC50 [10]: 580 nM
half-life [20]: 3.61 h
